Test system: MS2 coat protein
Assay: apparent Kd, MS2 coat protein; higher = weaker binding; RNA-MaP array; FMN 200 µM where present
Summary of the method: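 Designs were transcribed by stalled E. coli RNA polymerase on Illumina sequencing-chip clusters. They were titrated with SNAP-549-labelled MS2 coat protein from 0.7 or 1.5 nM, doubling to 3 µM, in 100 mM Tris-HCl pH 7.5, 80 mM KCl, 4 mM MgCl2, BSA, DTT, yeast tRNA and Tween-20, without and then with constant ligand. The apparent Kd is the median of filtered per-cluster fits after normalisation of green signal to red-channel RNA signal and control-cluster median Fmax.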

[1] = designed as: OFF switch for flavin mononucleotide, no ligand
[2] = ligand present: flavin mononucleotide, designed as: OFF switch for flavin mononucleotide
[3] = designed as: ON switch for flavin mononucleotide, no ligand
[4] = ligand present: flavin mononucleotide, designed as: ON switch for flavin mononucleotide

Sequence | apparent Kd [1] [µM] | apparent Kd [2] [µM] | apparent Kd [3] [µM] | apparent Kd [4] [µM]
CGUACUCAAAGAGUACCAAUACGAACAUGAGGAUCACCCAUGUAGGAUAUGCUACUCAAAGAGUAGCAGAAGGACAUGUGCCUA | 0.0193 | 0.0732 | – | –
GUGGCGACUGAGAAGGUACGCAUAAAAGAGAAGUAAGGAUAUCAGUCACAUGAGGAUCACCCAUGUGUUGGAAAGAUCCUUAAA | 0.0104 | 0.0379 | – | –
GGACCACAUCAGGAUAUGACUAGCCUCGGCUAGUCAGAAGGGAUGACAUGAGGAUCACCCAUGUGAUCAGGUCC | 0.0679 | 0.11 | – | –
AUCAUCUUAUCAGGAUAUGCGAGUCGACGAAAGUAGACAAUCUUGAUAACAUGAGGAUCACCCAUGUAGAAGGGAUGAGAUGAU | 0.0481 | 0.0517 | – | –
AAGUCGAGUGUGAGGAUAUUGACCGGACGACCCAUCGAGAAGGCACAUGAGGAUCACCCAUGUGAUUCAGCUCA | 0.017 | 0.023 | – | –
CCUCUACAUGAGGAUCACCCAUGUGAGGAUAUAAGAUUGCGGAUUCCGCACUACGGUCUUAGAAGGCGCGUGGA | 0.019 | 0.0381 | – | –
CCGAUAAAUGGAGGAUAUGGAGCCUUAUUGGCUCCAGAAGGCUAAUAACAUGAGGAUCACCCAUGUCGGCGGUCUAAUGACCGA | – | – | 0.0813 | 0.033
UAUAUGUCAGGAUAUUAGUUGAGGUGGAAUUUAGCCUCAGCUGAGAAGGGACAUGAGGAUCACCCAUGUUCCUC | 0.0221 | 0.241 | – | –
AGCAUGUUAGGAUAUGCGAAGUCAGGACACACACUGACGAAGCAGAAGGAACAUGAGGAUCACCCAUGUAAGCA | 0.0718 | 0.0457 | – | –
GUAUGUAAGGAGAAGGGCUACUGGUUGAAACCUGCGGCCUCUGGAACAUGAGGAUCACCCAUGUAGCAGGAUAUCCUUGCGUGA | 0.222 | 0.0229 | – | –
ACGAAACAUGAGGAUCACCCAUGUGCUUAAAGUGUAGGAUAUGGGAUAGCCUAGGUAGUCUCAGAAGGGCACCAAU | – | – | 0.0451 | 0.0225
CAGCCCUGAGGAUAUCCAUCCUUGUACAUGAGGAUCACCCAUGUUCUCCUCUGGGCUUUGGGAGAAGGCAGGUAUC | 0.0596 | 0.0587 | – | –
AAGUAGAUCCGAGGAUAUACAAUCCGGAAACGGUACAUGAGGAUCACCCAUGUAGAAGGCGGAUCUACAGGUACUAAAGUACCU | 0.00558 | 0.00798 | – | –
CGAUAGUGUAGUUAUCCGUAGCGAACAUGAGGAUCACCCAUGUAGGAUAUGUUACUAAACUAGUAACAGAAGGGCAUGAGUCUU | 0.0286 | 0.0756 | – | –
GGUCCGAGUGUGAGGAUAUGCUGGUCCUUGGAUCAGCAGAAGGCACAUGAGGAUCACCCAUGUGGAGACGGACC | 0.206 | 0.538 | – | –
AGAUCACAUGAGGAUCACCCAUGUGAGGAUAUAGAUUCAAGAGCUUCGGCUCUAAAGUCUAGAAGGCGCUAUGA | 0.0251 | 0.0256 | – | –
UCCUCGGUACGAGGAUAUUCACGACGGUGUUCGGAAGAAGGCGUACAUGAGGAUCACCCAUGUCCGUCGAAAGGACUAACCGGG | 0.049 | 0.0685 | – | –
ACAUGUACAGAGGAUAUGCGCCUUGGCAACGGUGUAGAAGGCUGAACAUGAGGAUCACCCAUGUGCAAUCCAGC | 0.0284 | 0.146 | – | –
AACAAACAUGAGGAUCACCCAUGUAAGGAUAUACGAAACAAACAAACAAACAAACAAAGUAGAAGGUACAGGAA | 0.0194 | 0.0183 | – | –

Sequence | apparent Kd [1] [µM] | apparent Kd [2] [µM] | apparent Kd [3] [µM] | apparent Kd [4] [µM]
AUGUUUAAUGCAGGAUAUGAUUAACAUGAGGAUCACCCAUGUGGUGUUGUGAGUAAGGAGAGUGAUCAGAAGGGCAUUUUUUUU | – | – | 0.592 | 0.54
CGAAGUCCGUAGAAGGGUGACAUGAGGAUCACCCAUGUGCGAGCGGAGAGAGUCAGCGGCUCGCCACAGGAUAUACGGAGCACG | – | – | 0.103 | 0.0291
UAUUAUCACGAAGGAUAUGCUUACAUGAGGAUCACCCAUGUAUGUAUAUUGAUCCAGCGUUUUGAGCAGAAGGUCGUGAGUAAA | 0.0201 | 0.0743 | – | –
GGAUUUCCUGAGGAUAUUGUAUCACCUGAUUGAUAAGAAGGCAGAACAUGAGGAUCACCCAUGUGGGUAUUCGG | 0.0929 | 0.0884 | – | –
CCGGAAAUACAGGAUAUAGGAGUCGAUAGACUCCUAGAAGGGUAUACAUGAGGAUCACCCAUGUUCCUUACCGG | 0.0459 | 0.0502 | – | –
ACGUUUUAUGCAGGAUAUUGAAAUUUAUUACAACAAGAAGGGCAAUACAUGAGGAUCACCCAUGUCAGCAUGGUAUUAAAGUUC | 0.018 | 0.0161 | – | –
AUACAUGAGGAUCACCCAUGUUACUGGGUCUAUAUAGAACGUAGAAGGAUGAUAUUAUAAAUAUCAUAGGAUAUACUAUUUUGU | 0.0299 | 0.0353 | – | –
CAGAAGUCAGGAUAUCCUGCUCGUCACUUGCGUGAUGAGUAGGAGAAGGGACAUGAGGAUCACCCAUGUAAAGU | 0.0689 | 0.095 | – | –
CUUGUUUAUGUGAGGAUAUACUGUUAGUAAUGUUUGUAGAAGGUACAUGAGGAUCACCCAUGUUUAUUUUUUUU | 0.0205 | 0.0197 | – | –
AUUUAUUAGUAAGGAUAUACUAGCGAUUAGCUUGUAGAAGGUACAGUCUUAUGUAUAGCAUGUUAACAUGAGGAUCACCCAUGU | – | – | 0.0232 | 0.0131
UUAAUGUGAGGAUAUCAAGUGUGAUAGAGUAAUGGUAAAUAUGAGAAGGCACAUGAGGAUCACCCAUGUUCUUC | 0.0157 | 0.0174 | – | –
CUGUUAUAGGUCCAUUUUAACAACAUGAGGAUCACCCAUGUGCAGGAUAUCGUGUUAAUUUUCAUCGAGAAGGGCAUAGUCACG | 0.0272 | 0.0584 | – | –
CCAACGUACAAUUUAGAUCUACAUGAGGAUCACCCAUGUACGGAGGAUAUCAGCUCGUUUAGAGCUGAGAAGGCCGAAUUAAUU | – | – | 0.342 | 0.0774
GUAGCAUACAGAGGAUAUUCAAAACCGGAAACGGACAUGAGGAUCACCCAUGUGGCGAAAGCCAGGGAGAAGGCUGAAUGCUAC | – | – | 0.0328 | 0.0148
ACAUGAGGAUCACCCAUGUGAGGAUCACCCAUGUUAUAUUUCAGAAGGCUCGUUUGUUUGAGGAGAGAGGAUAUGGAAUAUAGG | 0.127 | 0.0847 | – | –
AACAGUACAGGAUAUACAUGAGGAUCACCCAUGUGAGAAUUAAGUGGCGUACCACAUAGUAGAAGGGUACUGGA | 0.0711 | 0.156 | – | –
AUUUAAAUGUCAGGAUAUGUUAGUUUAUACAUAGUAGAAGGGAUAAUUAUACUCAUGUACAUGAGGAUCACCCAUGUUAAAUCA | – | – | 0.212 | 0.0985
UCGACCAGCGCCAGUCGAACAUGAGGAUCACCCAUGUACUCCAGAAGGCCGCCCAAGAACGGAGUGGAGGAUAUGGAGGUUCUC | – | – | 0.0377 | 0.0332
GUCAGCUCGUGAGGAUAUACAACACUGCUUCGGCAGUGUAUUAAGAUCACAUGAGGAUCACCCAUGUAGAAGGCACUAGCUGAU | 0.0139 | 0.256 | – | –

Sequence | apparent Kd [1] [µM] | apparent Kd [2] [µM] | apparent Kd [3] [µM] | apparent Kd [4] [µM]
GCAUGUGUAUAAGGAUAUGCAUCACUGAGAAAUUUAGUGAGGAAGAUCACAUGAGGAUCACCCAUGUAGAAGGUAUACACGUGC | 0.00732 | 0.0523 | – | –
UAUACAAACGAAGGAUAUGGAUACAUGAGGAUCACCCAUGUAUGUAUGAUGAUCUAGAAAAUGGGCCAGAAGGUCGUGAUUAUU | 0.0226 | 0.0627 | – | –
ACAUGUUAUGUAGGAUAUUAUACACAUGAGGAUCACCCAUGUAACCGGAGGCUUUACUAUGAGUAUGAGAAGGGUAUGAACAUG | 0.138 | 0.145 | – | –
UUGGACGUCGUAGGAUAUGUAGGAUAUUCCUACAUGAGGAUCACCCAUGUUGACAUGGACGAAGGACAGAAGGACGAUGUCCAU | – | – | 0.479 | 0.134
GCCUCACAUGAGGAUCACCCAUGUCAGGAUAUAGGAGACGGCAGAAAUCCUGCCAUCGCUAGAAGGGACUGGCA | 0.0239 | 0.105 | – | –
GAUCAACAUGAGGAUCACCCAUGUGAGGAUAUGAUACUAUGUACUUCGGUACAUAGUAUCAGAAGGCAUGUGGA | 0.158 | 0.0394 | – | –
GGUACCAUCGCAGGAUAUGCUAGGGUUUCCUUAGCAGAAGGGUGAUAACAUGAGGAUCACCCAUGUGGUACCGGGCGUGAGCCC | – | – | 0.095 | 1.16
AUUAAACAUGAGGAUCACCCAUGUAAUAAUAUGGGAGGAUAUGCGAAUUUAAUUAUUUAAGCAGAAGGCCUAAUUA | – | – | 0.063 | 0.0192
AUUAUGUUAGGAUAUGCUUAUGGUGGAUAGUCCAAUAUGGUGCAGAAGGGACAUGAGGAUCACCCAUGUACUGA | 0.0832 | 0.0903 | – | –
UUUGAAUAAGUGAGGAUAUACUGUUAGUAAUGAUUGUAGAAGGUACAUGAGGAUCACCCAUGUUUAUUAUUUAU | 0.0218 | 0.0183 | – | –
GUAGCAUACCGAGGAUAUUCUUAUAAUAAAUAAACAUGAGGAUCACCCAUGUGGCGAAAGCCAAGGGAGAAGGCGGAAUGCUAC | – | – | 0.0877 | 0.0201
AUAGCAACAUGAGGAUCACCCAUGUAGGAUAUCGCUAUUGUAAUCAUGAAACAUGAUUACAAUAGCGAGAAGGACAUAUGCUAA | 0.00784 | 0.0102 | – | –
GCUACGCCUGACAUGAGGAUCACCCAUGUUAGAUUGUUAUGUCAGGAUAUAGUCUAGAAACUAGACUAGAAGGGAUGUGUAGCU | – | – | 0.872 | 0.112
AGCUGUGGCCGAGGAUAUCUGAACUCAAUAACCGAAAUAUAAUCGGACAUGAGGAUCACCCAUGUAGAGAAGGCGGUCUCAGCA | 0.034 | 0.0565 | – | –
UGAGCGACCACAGGAUAUACUCGGGAAGACCAAGUAGAAGGGUGGAAGAGCGUGCAGUGACAUGAGGAUCACCCAUGUGGUUGU | – | – | 0.143 | 0.0973
UUUGUCUGUGUGAGGAUAUACUUUGUUUGGUCGUUGUAGAAGGCACAUGAGGAUCACCCAUGUAUUUUGUUGUG | 0.0287 | 0.0317 | – | –
UCUUUAUUUGUGAGGAUAUCGAUAAAAUGGAUUGUCGAGAAGGCACAUGAGGAUCACCCAUGUAUUGAACAGCA | 0.0592 | 0.212 | – | –
CAUCAUCAAGUGAGGAUAUCGUCAAAUCAAUCAAACGAGAAGGCACAUGAGGAUCACCCAUGUCGACUCAUCAA | 0.0183 | 0.0249 | – | –

From the EternaBench riboswitch data
